# E-selectin induc = E-selectin induction in HUVECs, primary screen, imaging, HUVEC, immunofluorescence imaging, single point | P16581 | normalized: neutral wells 0, TNF-alpha wells 100 | activation, % at 7.58 µM | 260,000 tested, 0.37% active;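 active means mean E-selectin-positive cell signal at least 10% of the positive control, reached in at least 60% of replicates, without over 20% cell loss; inconclusive means no rule given, readout overlaps actives, possibly toxicity-flagged; inactive means the rest, including those meeting only one limit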
# Target sequence (P16581 whole entry, looked up): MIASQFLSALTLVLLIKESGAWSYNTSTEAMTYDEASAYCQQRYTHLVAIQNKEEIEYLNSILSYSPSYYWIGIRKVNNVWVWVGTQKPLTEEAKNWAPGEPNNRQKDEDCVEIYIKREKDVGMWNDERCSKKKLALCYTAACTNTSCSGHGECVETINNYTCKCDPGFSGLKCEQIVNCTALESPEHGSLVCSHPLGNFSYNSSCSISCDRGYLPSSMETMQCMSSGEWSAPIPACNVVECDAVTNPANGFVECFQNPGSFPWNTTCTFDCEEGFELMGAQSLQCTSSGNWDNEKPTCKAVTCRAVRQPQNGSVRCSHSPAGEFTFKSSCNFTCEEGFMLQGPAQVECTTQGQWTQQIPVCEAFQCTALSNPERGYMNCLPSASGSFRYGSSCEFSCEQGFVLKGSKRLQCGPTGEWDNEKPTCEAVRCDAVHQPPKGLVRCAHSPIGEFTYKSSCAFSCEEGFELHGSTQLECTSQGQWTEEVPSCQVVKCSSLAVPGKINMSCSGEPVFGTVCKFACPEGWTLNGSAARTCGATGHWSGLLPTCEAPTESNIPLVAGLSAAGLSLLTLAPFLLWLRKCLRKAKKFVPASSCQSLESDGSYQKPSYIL
#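 Material: HUVEC primary endothelial cells; Amount: 3,000 cells per well; Dosing: single concentration; Medium: EGM-2 growth medium on 0.1% gelatin-coated wells; Read-out basis: percent E-selectin-positive cells; Signal: immunofluorescence imaging; Control set: TNF-alpha, DMSO.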
# DENV2 CPE rescue = inhibitors of DENV2 cytopathic effect, primary screen, cell-based, plate reader, single concentration. DENV2-infected cells, cytopathic effect rescue. CPE inhibition, % at 9.99 µM. 350,000 tested, 1.7% active. AID 651640, 2012; in the data active means CPE inhibition above about 20%, passing the limit was not always enough; inconclusive means no clear call, values can overlap the other calls; tested in BHK-21 cells;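 further: 0% = median of neutral control wells and 100% = median of positive control wells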
# S100A4 inh HTS = inhibitors of S100A4-myosin IIA peptide binding, primary screen, biochemical, fluorescence polarization, TAMRA-MyoIIA peptide | Protein S100-A4 (Homo sapiens), P26447 | inhibition, % at 10.7 µM | 360,000 tested, 0.14% active;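 active means mean inhibition of at least 70% across replicates, with every replicate also reaching that level; inconclusive means mean inhibition reaches 70% but some replicates fall short; inactive means mean inhibition below 70%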
#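 Test system: S100A4 monomer protein. Medium: HEPES buffer with Ca2+, pH 7.2. Reagent: fluorescent myosin IIA peptide, 5 nM. Compound dosing: single-point compound testing. Timing: 5 min between mix addition and reading. Benchmarks: DMSO neutral and TFP positive wells.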
# Xi reactivation = activators of inactive X chromosome reactivation, primary screen, imaging, XiGFP fibroblasts, GFP high-content imaging, set 2. activation, % at 7.58 µM. XiGFP mouse fibroblasts, % GFP-positive cells imaging, 3 d; cells co-treated with 5-aza-dC sensitizer; scaled so ellipticine positive control = 100%. 360,000 tested, 0.055% active;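 active means mean normalized replicate activation at least 10% and every replicate at or above 10%; inconclusive means only one of the two criteria met; inactive means mean below 10% and not all replicates reach 10%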;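 further: 0% = median of on-plate neutral control wells and 100% = ellipticine 6 µM median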
#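 System: 68-5-11 XiGFP fibroblast line; Timing: 3 days compound exposure; Compound dosing: one concentration, pinned; Benchmarks: positive control ellipticine, 6 µM final; Buffer or medium: DMEM containing 5-aza-dC.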
# Numbers without * were called inactive; ? = inconclusive; · = no result shown; + = active, no number; ! = not confirmed by another sample. A selection: hits, their analogues and other compounds. The true share with any hit is near 2%.
SMILES,E-selectin induc,DENV2 CPE rescue,S100A4 inh HTS,Xi reactivation
Cc1cc(OCC(=O)OCC(=O)Nc2ccc(Cl)cn2)ccc1Cl,·,-9,-14,0
O=C(C[C@@H]1CC[C@@H]2[C@H](COC[C@@H](O)CN2Cc2cccc(C(F)(F)F)c2)O1)NCCc1ccccc1,0,-5,-2,0
Cc1c(OCC(=O)NCCCN2CCCC2=O)ccc2c3c(c(=O)oc12)CCCC3,·,-2,-4,0
COc1cccc(CN(C)C(=O)[C@@H](Cc2ccccc2)NC(=O)[C@H]2O[C@@H](n3ccc(=O)[nH]c3=O)[C@H](O)[C@@H]2O)c1,0,22*,0,0
Cc1cccc(NC(=O)CN2CCN(C(=O)c3cc(C4CC4)nn3-c3ccccc3)CC2)c1C,0,62*,-6,0
O=C(C1=C[C@@H](c2ccccc2)C[C@@H](OCCCCO)O1)N1CCN(Cc2ccc3c(c2)OCO3)CC1,0,21*!,-2,0
COc1ccc(CCN2CCC(CN3C(=S)NC[C@@H]3Cc3ccccc3)CC2)cc1OC,0,93*,-13,0
Cc1ccc(S(=O)(=O)Nc2cc(S(=O)(=O)N3CCCCC3)ccc2N2CCOCC2)cc1,32*,18,-1,0
CCC(=O)c1cn(CC(=O)Nc2cccc(C)c2)c2ccccc12,·,69*,-2,0
Cc1ccc(/C=N/NC(=O)C(c2ccncc2)N2CCOCC2)cc1 (stereo not drawn),·,2,5,0
Cc1nc2ccccc2c(=O)n1/N=C/c1ccc(O)cc1,·,-4,-1,·
N#Cc1cccnc1N1CCN(C(=O)c2ccccc2)CC1,0,52*,7,0
COc1ccc2ccccc2c1CNC(C)c1ccccc1 (stereo not drawn),0,36*,-2,0
CC(C)NC(=O)N(C)C[C@H]1Oc2ccc(NC(=O)CCN3CCOCC3)cc2C(=O)N([C@H](C)CO)C[C@@H]1C,43*,-2,4,0
NC(=O)c1ccsc1NC(=O)c1ccc([N+](=O)[O-])o1,2,14,27,1
C[C@@H]1CN([C@H](C)CO)S(=O)(=O)c2ccc(Br)cc2O[C@H]1CN(C)C(=O)Cc1ccccn1,2,2,4,0
O=C(NCC(c1ccco1)N1CCc2ccccc21)c1ccccc1Cl (stereo not drawn),2,-4,4,0
COc1ccc(S(=O)(=O)N(C)C[C@@H]2OCCCC[C@H](C)Oc3ccc(NC(=O)Nc4cccc5ccccc45)cc3C(=O)N([C@H](C)CO)C[C@H]2C)cc1,34*,2,-41,0
O=S(=O)(Nc1cc2nc3ccccc3nc2n1Cc1ccccc1)c1ccc(Cl)cc1,·,·,0,78*
COc1ccc(S(=O)(=O)NC2CC3CCC2C3)cc1 (stereo not drawn),0,1,0,1
COc1ccc(CC(=O)N2CCN(c3ccccc3)CC2)cc1OC,0,-6,1,0
COc1ccc2c(c1)C(c1ccccc1)=NNC(c1ccco1)=N2,·,3,-2,·
CC(C)NC(=O)Nc1ccc2c(c1)CC(=O)N([C@@H](C)CO)C[C@H](C)[C@@H](CN(C)Cc1ccc(C(=O)O)cc1)O2,37*,?,5,0
O=C(NN=Cc1c(O)ccc2ccccc12)c1ccc2c(c1)OCO2,3,-6,-1,0
COCC(=O)Nc1ccc2c(c1)C(=O)N(C)C[C@@H](OC)[C@H](C)CN(C(=O)c1ccccn1)[C@H](C)CO2,0,-5,4,1
SMILES,E-selectin induc,DENV2 CPE rescue,S100A4 inh HTS,Xi reactivation
COc1ccccc1CN1CCC(n2nccc2NC(=O)CCc2ccccc2)CC1,-1,1,-4,0
C[C@@H]1CN([C@H](C)CO)C(=O)c2cc(NC(=O)Nc3ccc4c(c3)OCO4)ccc2O[C@@H]1CN(C)Cc1ccc2c(c1)OCO2,0,-5,13,0
Cc1ccc(Cl)cc1NC(=O)C(NS(=O)(=O)c1cccs1)c1ccccc1 (stereo not drawn),1,-1,-2,0
CCOC(=O)C1CCN(C(=O)c2cc(S(=O)(=O)N(C)C)ccc2N2CCCC2)CC1,·,1,14,0
C[C@@H]1CN([C@H](C)CO)S(=O)(=O)c2ccc(-c3cccnc3)cc2O[C@@H]1CN(C)C(=O)CC1CC1,0,2,108*,-1
C[C@H]1CN([C@@H](C)CO)C(=O)c2cccc(NC(=O)Nc3ccccc3)c2O[C@H]1CN(C)Cc1ccc2c(c1)OCO2,2,-4,-3,0
COc1ccc2c3c(n(C)c2c1)[C@@H](CO)N(C)CC31CCN(CC2CC2)CC1,0,48*,·,0
CC=Cc1ccc2n(c1=O)C[C@@H]1[C@@H](CO)[C@H](C(=O)OC)N(Cc3ccccc3)[C@H]21 (mixture of isomers),0,0,5,0
C[C@@H]1CN([C@H](C)CO)C(=O)c2cc(NC(=O)Cn3cnnn3)ccc2O[C@H]1CN(C)S(=O)(=O)c1ccccc1,39*,7,-1,0
CC1(c2nnc(-c3ccc(Cl)cc3)o2)CC(c2ccncc2)=NO1 (stereo not drawn),0,?,-2,0
COc1ccc2c3c(n(C)c2c1)[C@H](CO)N(C(C)=O)CC31CN(C(=O)C2CC2)C1,0,66*,·,0
O=C(NCC1CCCCC1)[C@@H]1[C@@H](CO)[C@@H]2Cn3c(cccc3=O)[C@H]1N2CCc1ccccc1,0,110*,-6,0
Cc1noc(N)c1C(=O)Nc1ccc(C(C)(C)C)cc1,-1,·,·,·
C[C@@H]1CCCCO[C@@H](CN(C)C(=O)c2ccccc2)[C@@H](C)CN([C@H](C)CO)C(=O)c2cc(NC(=O)CCC(F)(F)F)ccc2O1,1,93*,8,0
COCCNC(=O)C[C@@H]1C[C@H]2c3cc(NC(=O)Nc4ccc(OC)cc4)ccc3O[C@H]2[C@@H](CO)O1,0,114*,-3,1
C[C@]12C(=O)N(c3ccccc3)C(=O)N1[C@@H]1c3ccccc3OC[C@@H]1[C@H]2c1ccccc1,·,97*,2,0
COc1ccc(NC(=O)N(C)C[C@@H]2Oc3ccc(NC(=O)Cn4cnnn4)cc3CC(=O)N([C@@H](C)CO)C[C@@H]2C)cc1,·,-13,9,0
CCCCOCCCNC(=O)C[C@@H]1C[C@@]2(C(=O)OCC)CCCC=C2N(CCc2ccc(OC)c(OC)c2)C1=O,0,28*,-11,0

# Compound activity (PubChem)
